According to PMC4615699 (Cell, 2015):
Each block holds one compound with its values, some of them ahead of it.

How the values were obtained:
PTGS1 = PTGS1 (Mus musculus, UniProt P22437); experiment: In situ competitive SILAC profiling of A-DA labeling, PTGS1 in Neuro2a cells; assay type: cell-based; conditions: drug 25 μM, A-DA 5 μM, 30 min
[1] = target: aldose reductase-related protein 2 (AKR1B8) (Mus musculus, UniProt P45377); experiment: In situ competitive SILAC profiling of A-DA labeling, AKR1B8 in Neuro2a cells; assay type: cell-based; conditions: drug 25 μM, A-DA 5 μM
[2] = test system: PMA-stimulated A549 cells; experiment: Conversion of exogenous AEA to PGF2α-EA in PMA-stimulated A549 cells; assay type: cell-based, human; conditions: AEA 20 μM, 30 min; MJN228, KML110 5 and 25 μM; others 25 μM
In short: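 A549 cells stimulated with PMA were treated with test compound or DMSO. Exogenous AEA (20 μM, 30 min) was then added and prostamide PGF2α-EA formation was measured. Mean ± SEM, n = 3-4 per group.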

PTGS2 = PTGS2 (Homo sapiens, UniProt P35354); conditions: drug 25 μM, A-DA 5 μM, 30 min, A549
[3] = target: T1, recombinant, purified human NUCB1 (hNUCB1) (Homo sapiens, UniProt Q02818); experiment: NUCB1 FluoPol assay with Fl-AEA probe; assay type: binding; conditions: for suppression of the NUCB1-FluoPol signal by lipids: concentration-dependent
T1 sequence (Q02818 27-461): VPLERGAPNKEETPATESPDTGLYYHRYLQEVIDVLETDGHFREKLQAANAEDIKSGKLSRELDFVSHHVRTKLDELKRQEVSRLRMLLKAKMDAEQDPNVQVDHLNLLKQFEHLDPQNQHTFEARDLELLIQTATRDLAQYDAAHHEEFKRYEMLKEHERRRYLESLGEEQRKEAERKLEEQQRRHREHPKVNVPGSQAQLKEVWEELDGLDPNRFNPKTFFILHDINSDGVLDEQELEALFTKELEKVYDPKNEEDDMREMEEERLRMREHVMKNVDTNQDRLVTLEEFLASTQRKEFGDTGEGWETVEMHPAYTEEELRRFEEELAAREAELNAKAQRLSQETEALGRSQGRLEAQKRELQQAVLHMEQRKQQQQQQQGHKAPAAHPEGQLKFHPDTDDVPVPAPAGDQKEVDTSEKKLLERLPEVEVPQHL
In short: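 Fluorescence polarization readout using purified recombinant human NUCB1 and fluorescent arachidonoyl probe Fl-AEA. Lipid competitors were titrated for concentration-dependent loss of polarization signal. Mean ± SD from at least three independent experiments.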

NUCB1 [4] = target: T2, NUCB1 (Homo sapiens, UniProt Q02818); assay type: binding; conditions: read-out: IC50, blockade of AEA-DA probe labeling of NUCB1; AEA-DA 5 μM; NUCB1 0.25 μM in HEK293T lysates 0.75 mg/mL
T2 sequence (Q02818 27-461): T1 sequence (Q02818 27-461)

NUCB1 [5] = target: T3, NUCB1 (Mus musculus, UniProt Q02819); assay type: cell-based; conditions: Neuro2a cells; for reductions in lipid probe enrichment of NUCB1: 25 μM
T3 sequence (Q02819 26-459): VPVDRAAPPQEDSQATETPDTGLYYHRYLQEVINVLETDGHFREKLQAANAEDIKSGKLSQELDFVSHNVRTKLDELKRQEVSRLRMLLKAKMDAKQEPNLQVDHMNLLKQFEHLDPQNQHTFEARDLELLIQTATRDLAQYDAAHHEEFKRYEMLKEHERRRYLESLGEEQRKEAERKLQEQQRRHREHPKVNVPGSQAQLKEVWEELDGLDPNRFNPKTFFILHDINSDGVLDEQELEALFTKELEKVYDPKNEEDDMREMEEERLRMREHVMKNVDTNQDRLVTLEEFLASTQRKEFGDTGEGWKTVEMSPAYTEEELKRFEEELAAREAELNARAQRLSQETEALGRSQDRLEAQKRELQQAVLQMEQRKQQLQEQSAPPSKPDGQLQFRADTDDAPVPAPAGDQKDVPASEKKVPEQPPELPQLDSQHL

NUCB1 (aa 53-68) = NUCB1 (aa 53-68) (Mus musculus, UniProt Q02819); experiment: isoTOP-ABPP mapping of AEA-DA-labeled NUCB1 peptide in Neuro2a cells; assay type: cell-based; conditions: 50 μM compound, AEA-DA 50 μM
In short: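 Neuro2a cells were co-treated with AEA-DA (50 μM) and DMSO or test compound (50 μM), then UV-irradiated. Probe-labeled proteins were CuAAC-conjugated to TEV-cleavable azide-biotin tags, isotopically light for DMSO samples and heavy for compound samples. Probe-modified peptides were mapped by isoTOP-ABPP LC-MS/MS.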

Neuro2a cells [6] = experiment: Untargeted LC-MS lipidomic analysis of compound-treated Neuro2a cells; assay type: cell-based, mouse; conditions: 10 μM, 6 h, P < 0.0001
[7] = test system: purified recombinant FAAH; experiment: Inhibition of purified recombinant FAAH; assay type: biochemical; conditions: read-out: IC50 against purified recombinant FAAH
[8] = target: endogenous FAAH in Neuro2a lysates (Mus musculus, UniProt O08914); experiment: Inhibition of endogenous FAAH in Neuro2a lysates; assay type: biochemical; conditions: read-out: IC50 against endogenous FAAH in Neuro2a lysates
Sequence of endogenous FAAH in Neuro2a lysates (O08914 whole entry): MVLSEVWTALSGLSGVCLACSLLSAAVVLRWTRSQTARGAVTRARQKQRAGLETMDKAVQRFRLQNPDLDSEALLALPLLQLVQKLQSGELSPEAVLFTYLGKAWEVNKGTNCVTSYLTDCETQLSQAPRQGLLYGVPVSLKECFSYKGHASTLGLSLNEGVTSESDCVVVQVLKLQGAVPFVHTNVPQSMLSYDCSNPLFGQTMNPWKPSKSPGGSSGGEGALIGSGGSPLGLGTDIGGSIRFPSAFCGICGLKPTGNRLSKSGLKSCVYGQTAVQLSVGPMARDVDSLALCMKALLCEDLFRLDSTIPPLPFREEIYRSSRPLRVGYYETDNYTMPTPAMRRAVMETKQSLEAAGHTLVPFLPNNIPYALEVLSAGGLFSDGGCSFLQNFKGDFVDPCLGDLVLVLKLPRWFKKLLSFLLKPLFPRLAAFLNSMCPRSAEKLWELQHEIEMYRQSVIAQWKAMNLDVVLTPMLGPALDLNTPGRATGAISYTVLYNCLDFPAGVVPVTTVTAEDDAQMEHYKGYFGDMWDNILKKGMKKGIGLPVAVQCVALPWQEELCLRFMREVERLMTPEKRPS

Neuro2a cells [9] = experiment: Targeted metabolite; assay type: cell-based, mouse; conditions: for elevations in NAEs (targeted MRM): 10 μM, 6 h
In short: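 Neuro2a cells were treated with test compound (10 μM) or DMSO for 6 h. Fatty acid amides (NAEs, NATs) were quantified by targeted MRM mass spectrometry. Mean ± SEM, n = 3-4 per group, compared against DMSO-treated cells.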

[10] = test system: other AEA-DA-modified proteins; experiment: Gel-based AEA-DA labeling of other proteins in HEK293T cell lysates; assay type: binding, human
NENF = NENF (Homo sapiens, UniProt Q9UMX5); assay type: binding; conditions: competitors 1–100 μM; NENF-transfected HEK293T lysates
Sequence of NENF (Q9UMX5 32-172, species assumed): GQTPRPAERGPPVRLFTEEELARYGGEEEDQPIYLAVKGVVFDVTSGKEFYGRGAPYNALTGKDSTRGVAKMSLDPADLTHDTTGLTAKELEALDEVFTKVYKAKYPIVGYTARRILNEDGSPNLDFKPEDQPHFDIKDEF

LSS = LSS (Homo sapiens, UniProt P48449); experiment: In situ drug profiling with lipid probes, LSS; assay type: cell-based; conditions: 5 μM drug
Sequence of LSS (P48449 whole entry): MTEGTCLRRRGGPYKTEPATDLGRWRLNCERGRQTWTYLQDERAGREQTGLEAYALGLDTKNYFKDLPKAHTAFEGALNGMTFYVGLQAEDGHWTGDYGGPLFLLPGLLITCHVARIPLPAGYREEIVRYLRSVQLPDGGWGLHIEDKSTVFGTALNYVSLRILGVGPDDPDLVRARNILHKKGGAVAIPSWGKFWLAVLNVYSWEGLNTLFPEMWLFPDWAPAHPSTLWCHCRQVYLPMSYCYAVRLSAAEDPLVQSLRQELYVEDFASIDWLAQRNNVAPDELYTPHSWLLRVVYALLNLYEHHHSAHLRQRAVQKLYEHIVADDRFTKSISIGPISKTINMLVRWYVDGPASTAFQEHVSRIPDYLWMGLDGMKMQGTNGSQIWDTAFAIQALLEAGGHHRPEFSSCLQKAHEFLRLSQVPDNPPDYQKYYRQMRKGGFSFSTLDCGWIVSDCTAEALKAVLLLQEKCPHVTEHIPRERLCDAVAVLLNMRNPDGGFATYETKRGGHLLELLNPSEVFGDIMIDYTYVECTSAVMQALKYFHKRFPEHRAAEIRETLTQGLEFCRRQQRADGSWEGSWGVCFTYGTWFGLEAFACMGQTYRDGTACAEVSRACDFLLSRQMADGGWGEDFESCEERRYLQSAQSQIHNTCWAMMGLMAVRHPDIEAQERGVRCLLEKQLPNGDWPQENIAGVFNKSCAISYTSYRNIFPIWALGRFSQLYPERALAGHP

TMEM97 = TMEM97 (Mus musculus, UniProt Q8VD00); experiment: In situ drug profiling with lipid probes, TMEM97; assay type: cell-based
Sequence of TMEM97 (Q8VD00 whole entry): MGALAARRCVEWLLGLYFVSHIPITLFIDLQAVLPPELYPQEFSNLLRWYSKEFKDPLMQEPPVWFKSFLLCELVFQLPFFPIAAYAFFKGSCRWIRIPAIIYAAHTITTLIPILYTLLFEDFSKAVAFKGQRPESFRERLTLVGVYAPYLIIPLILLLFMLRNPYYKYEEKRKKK

EBP = EBP (Mus musculus, UniProt P70245); experiment: In situ drug profiling with lipid probes, EBP; assay type: cell-based; conditions: 5 μM drug
Sequence of EBP (P70245 whole entry): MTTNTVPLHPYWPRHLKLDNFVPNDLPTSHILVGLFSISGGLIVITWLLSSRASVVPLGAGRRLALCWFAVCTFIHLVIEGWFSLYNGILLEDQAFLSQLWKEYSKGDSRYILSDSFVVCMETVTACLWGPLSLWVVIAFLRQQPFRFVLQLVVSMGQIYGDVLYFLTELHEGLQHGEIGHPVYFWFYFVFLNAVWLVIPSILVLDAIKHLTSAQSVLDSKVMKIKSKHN

[11] = target: recombinantly expressed TMEM97 (Homo sapiens, UniProt Q5BJF2); assay type: cell-based; conditions: transfected HEK293T cells
Sequence of recombinantly expressed TMEM97 (Q5BJF2 whole entry): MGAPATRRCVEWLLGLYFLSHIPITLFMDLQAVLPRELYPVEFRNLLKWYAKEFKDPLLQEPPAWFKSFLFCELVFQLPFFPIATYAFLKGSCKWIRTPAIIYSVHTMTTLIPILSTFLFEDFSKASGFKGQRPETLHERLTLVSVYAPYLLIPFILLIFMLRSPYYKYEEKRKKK
In short: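 Transfected HEK293T cells (2.5 × 10^6 per 6-cm plate, grown 18-24 h) were washed in DPBS. They then received AEA-DA plus competitor or vehicle in serum-free media for 30 min at 37 °C, followed by 365 nm UV for 10 min at 4 °C. Lysates at 1.0 mg/mL were clicked to rhodamine-azide (TBTA, CuSO4, TCEP; 1 h, room temperature), resolved by 10% SDS-PAGE and read by in-gel fluorescence scanning.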

ABCB1B = ABCB1B (Mus musculus, UniProt P06795); experiment: In situ drug profiling with lipid probes, ABCB1B in Neuro2a cells; assay type: cell-based
Sequence of ABCB1B (P06795 whole entry): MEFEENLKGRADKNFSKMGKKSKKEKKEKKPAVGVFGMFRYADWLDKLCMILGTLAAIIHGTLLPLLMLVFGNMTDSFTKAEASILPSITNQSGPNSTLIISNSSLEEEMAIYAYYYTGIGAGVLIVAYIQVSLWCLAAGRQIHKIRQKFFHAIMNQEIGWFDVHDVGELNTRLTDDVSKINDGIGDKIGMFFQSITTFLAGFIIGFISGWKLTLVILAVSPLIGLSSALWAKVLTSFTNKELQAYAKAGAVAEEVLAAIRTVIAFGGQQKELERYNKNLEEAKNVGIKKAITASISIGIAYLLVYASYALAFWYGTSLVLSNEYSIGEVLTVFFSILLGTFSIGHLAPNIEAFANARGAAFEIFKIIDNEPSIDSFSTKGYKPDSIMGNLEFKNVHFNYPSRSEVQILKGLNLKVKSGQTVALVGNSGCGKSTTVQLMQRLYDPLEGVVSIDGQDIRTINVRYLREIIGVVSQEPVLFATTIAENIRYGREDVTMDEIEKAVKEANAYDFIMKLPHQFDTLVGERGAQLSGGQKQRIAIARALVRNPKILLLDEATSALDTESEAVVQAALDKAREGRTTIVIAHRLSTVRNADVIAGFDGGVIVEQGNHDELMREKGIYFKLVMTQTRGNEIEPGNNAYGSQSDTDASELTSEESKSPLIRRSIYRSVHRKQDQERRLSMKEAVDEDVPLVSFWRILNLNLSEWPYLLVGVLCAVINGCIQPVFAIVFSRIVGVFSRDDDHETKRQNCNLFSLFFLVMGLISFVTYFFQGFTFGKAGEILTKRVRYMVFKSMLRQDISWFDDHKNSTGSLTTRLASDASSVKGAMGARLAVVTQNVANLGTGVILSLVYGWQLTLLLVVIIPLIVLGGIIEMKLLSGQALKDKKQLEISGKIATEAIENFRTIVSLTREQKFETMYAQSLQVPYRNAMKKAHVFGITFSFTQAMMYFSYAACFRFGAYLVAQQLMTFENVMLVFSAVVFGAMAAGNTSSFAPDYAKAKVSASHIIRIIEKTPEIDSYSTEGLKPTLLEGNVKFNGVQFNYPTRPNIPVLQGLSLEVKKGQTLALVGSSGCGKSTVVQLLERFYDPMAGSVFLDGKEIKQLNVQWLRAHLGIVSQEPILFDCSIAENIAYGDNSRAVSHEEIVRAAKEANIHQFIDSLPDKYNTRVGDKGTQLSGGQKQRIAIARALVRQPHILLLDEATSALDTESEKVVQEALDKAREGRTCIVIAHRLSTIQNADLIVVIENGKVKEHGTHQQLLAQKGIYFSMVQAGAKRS

ferrochelatase (FECH) = ferrochelatase (FECH) (Mus musculus, UniProt P22315); experiment: In situ drug profiling with lipid probes, FECH; assay type: cell-based
Sequence of ferrochelatase (FECH) (P22315 54-422): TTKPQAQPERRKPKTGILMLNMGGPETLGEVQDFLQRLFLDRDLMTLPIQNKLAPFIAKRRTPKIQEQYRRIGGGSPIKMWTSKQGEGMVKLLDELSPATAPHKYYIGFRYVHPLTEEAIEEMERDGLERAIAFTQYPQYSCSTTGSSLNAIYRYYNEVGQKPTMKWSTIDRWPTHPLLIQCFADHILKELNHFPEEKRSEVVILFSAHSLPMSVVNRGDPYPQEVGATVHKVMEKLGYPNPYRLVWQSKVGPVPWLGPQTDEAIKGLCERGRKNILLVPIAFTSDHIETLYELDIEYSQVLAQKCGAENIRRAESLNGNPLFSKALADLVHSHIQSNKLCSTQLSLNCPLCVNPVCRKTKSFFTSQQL

NUCB1 [12] = target: T2, NUCB1; assay type: binding; conditions: AEA-DA 5.0 μM; lipids 20×
In short: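 Performed in vitro in lysates of NUCB1-transfected HEK293T cells, with AEA-DA probe and lipid competitors. Labeled proteomes (1.0 mg/mL) were CuAAC-conjugated to rhodamine-azide for 1 h at room temperature, quenched in SDS loading buffer, separated on 10% SDS-PAGE and detected by in-gel fluorescence.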

PTGR2 = PTGR2 (Mus musculus, UniProt Q8VDQ1); experiment: In situ AEA-DA competition with lipid competitor AEA, PTGR2; assay type: cell-based; conditions: competitor 200 μM
Sequence of PTGR2 (Q8VDQ1 whole entry): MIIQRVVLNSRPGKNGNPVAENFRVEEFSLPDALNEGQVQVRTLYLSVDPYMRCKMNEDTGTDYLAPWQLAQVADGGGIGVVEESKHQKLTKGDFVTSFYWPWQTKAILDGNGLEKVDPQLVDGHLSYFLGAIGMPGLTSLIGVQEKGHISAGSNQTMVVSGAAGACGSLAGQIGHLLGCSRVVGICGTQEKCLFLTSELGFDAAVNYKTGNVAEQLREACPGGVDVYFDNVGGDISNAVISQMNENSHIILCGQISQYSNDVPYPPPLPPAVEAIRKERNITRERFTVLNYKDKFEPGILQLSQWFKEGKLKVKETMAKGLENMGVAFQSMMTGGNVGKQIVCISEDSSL

DHRS1 = DHRS1 (Mus musculus, UniProt Q99L04); experiment: In situ AEA-DA competition with lipid competitor AEA, DHRS1; assay type: cell-based; conditions: competitor 200 μM
Sequence of DHRS1 (Q99L04 whole entry): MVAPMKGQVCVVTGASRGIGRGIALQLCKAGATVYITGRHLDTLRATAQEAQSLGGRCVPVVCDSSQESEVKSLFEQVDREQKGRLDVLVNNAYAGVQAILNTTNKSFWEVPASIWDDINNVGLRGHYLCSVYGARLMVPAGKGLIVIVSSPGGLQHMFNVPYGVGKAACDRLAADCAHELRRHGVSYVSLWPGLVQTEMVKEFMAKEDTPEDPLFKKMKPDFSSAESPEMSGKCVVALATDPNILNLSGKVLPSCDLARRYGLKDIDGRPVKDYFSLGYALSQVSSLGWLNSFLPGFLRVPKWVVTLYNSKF

[13] = test system: A549 cells treated with PMA; experiment: PMA-stimulated prostaglandin production in A549 cells; assay type: cell-based, human
NAMPT = NAMPT (Mus musculus, UniProt Q99KQ4); conditions: 25 μM, AEA-DA 5 μM, Neuro2a

Sequence of PTGS1 (P22437 27-602): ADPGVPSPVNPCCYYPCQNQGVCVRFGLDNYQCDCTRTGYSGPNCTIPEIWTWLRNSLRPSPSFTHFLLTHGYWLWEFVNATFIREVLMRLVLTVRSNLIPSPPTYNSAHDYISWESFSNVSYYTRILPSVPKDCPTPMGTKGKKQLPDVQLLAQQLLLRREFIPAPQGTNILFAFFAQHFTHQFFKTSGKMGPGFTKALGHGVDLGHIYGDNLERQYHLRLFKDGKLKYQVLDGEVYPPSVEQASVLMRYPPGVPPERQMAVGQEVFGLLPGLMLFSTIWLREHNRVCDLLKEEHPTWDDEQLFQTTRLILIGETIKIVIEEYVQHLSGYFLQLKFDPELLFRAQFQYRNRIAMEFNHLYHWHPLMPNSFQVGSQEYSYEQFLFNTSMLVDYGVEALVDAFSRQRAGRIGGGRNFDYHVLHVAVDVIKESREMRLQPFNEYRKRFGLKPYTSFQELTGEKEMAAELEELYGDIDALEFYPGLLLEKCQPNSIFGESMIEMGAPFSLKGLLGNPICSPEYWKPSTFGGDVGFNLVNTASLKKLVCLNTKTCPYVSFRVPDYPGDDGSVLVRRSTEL

Compound: CC(C(=O)O)c1ccc(-c2ccccc2)c(F)c1 (racemic) [(±)-flurbiprofen]
competition of A-DA labeling of PTGS1 (PTGS1): competitively blocked

Compound: CS(=O)(=O)c1ccc(C2=C(c3ccccc3)C(=O)OC2)cc1 [rofecoxib]
reduction in A-DA labeling of AKR1B8 [1]: strong reductions
conversion of exogenous AEA to PGF2α-EA [2]: blocked
competition of A-DA labeling of PTGS2 (PTGS2): disrupted

Compound: CCCCC/C=C\C/C=C\C/C=C\C/C=C\CCCC(=O)NCCCCCNC(=O)c1ccc(-c2c3ccc(=[N+](C)C)cc-3oc3cc(N(C)C)ccc23)c(C(=O)[O-])c1 [Fl-AEA]
binding of probe to hNUCB1 (increase in FluoPol signal) [3]: bound

Compound: C=CC1=C(C)c2cc3[n-]c(cc4[n-]c(cc5nc(cc1n2)C(C)=C5C=C)c(C)c4CCC(=O)O)c(CCC(=O)O)c3C.[Cl-].[Fe+3] [hemin]
competition of AEA-DA probe labeling of recombinant NENF (NENF): inhibited
effect on other AEA-DA-modified proteins detected by SDS-PAGE ([10]; NENF-transfected HEK293T lysates): unaffected

Compound: O=C(Nc1cccnn1)N1CCC(=Cc2cccc(Oc3ccc(C(F)(F)F)cn3)c2)CC1 [PF-7845]
cellular concentrations of NAEs and NATs (Neuro2a cells [9]): elevated

Compound: COc1cc2c(cc1OC)CN(CCc1ccc(NC(=O)c3cccc4c(=O)c5cccc(OC)c5[nH]c34)cc1)CC2 [elacridar]
concentration blocking arachidonoyl probe labeling of ABCB1B (as low as) (ABCB1B): ≤ 0.5 µM
concentration blocking arachidonoyl probe labeling of TMEM97 (as low as) (TMEM97): ≤ 0.5 µM
concentration blocking arachidonoyl probe labeling of FECH (as low as) (ferrochelatase (FECH)): ≤ 0.5 µM
blockade of AEA-DA probe labeling of recombinant TMEM97 [11]: block

Compound: C=CC1=C(C)c2cc3[nH]c(cc4nc(cc5[nH]c(cc1n2)c(C)c5CCC(=O)O)C(CCC(=O)O)=C4C)c(C)c3C=C [Pp-IX, protoporphyrin IX]
competition of AEA-DA probe labeling of recombinant NENF (NENF): inhibited

Compound: CCCCC/C=C\C/C=C\C/C=C\C/C=C\CCCC(=O)NCCO [AEA, N-arachidonoyl ethanolamine]
blockade of AEA-DA probe labeling of recombinant NUCB1 by lipids (NUCB1 [12]): preferentially blocked
suppression of the NUCB1-FluoPol signal by lipids ([3]; Fl-AEA 0.5 μM, NUCB1 1.0 μM): Concentration-dependent suppression
competition of PTGR2 probe labeling (PTGR2): competed
competition of DHRS1 probe labeling (DHRS1): competed

Compound: CCCCC/C=C\C/C=C\C/C=C\C/C=C\CCCC(=O)OC(CO)CO [2-AG, 2-arachidonoyl glycerol]
blockade of AEA-DA probe labeling of recombinant NUCB1 by lipids (NUCB1 [12]): preferentially blocked
suppression of the NUCB1-FluoPol signal by lipids ([3]; Fl-AEA 0.5 μM, NUCB1 1.0 μM): Concentration-dependent suppression

Compound: CCCCC/C=C\C/C=C\C/C=C\C/C=C\CCCC(=O)O [AA, arachidonic acid]
competition of AEA-DA probe labeling of recombinant NENF (NENF): competitively blocked
blockade of AEA-DA probe labeling of recombinant NUCB1 by lipids (NUCB1 [12]): preferentially blocked
suppression of FluoPol signal by competitive lipid ([3]; 20 μM competitor, Fl-AEA 0.5 μM, NUCB1 1.0 μM): significantly suppressed
suppression of the NUCB1-FluoPol signal by lipids ([3]; Fl-AEA 0.5 μM, NUCB1 1.0 μM): Concentration-dependent suppression

The next lines start with results.

IC50 (NUCB1 [4]): 3.3 µM
selectivity for NUCB1 among ∼400 AEA-DA probe targets (NUCB1 [5]; 10 μM, AEA-DA 5 μM): most competed protein
reductions in lipid probe enrichment of NUCB1 (NUCB1 [5]): 3-5 fold
concentration inhibiting lipid probe binding to NUCB1 (as low as) (NUCB1 [5]): ≤ 10 µM
concentration of near-maximal inhibition of lipid probe binding to NUCB1 (NUCB1 [5]): ~25 µM
reduction of signals of AEA-DA-labeled NUCB1 peptide (aa 53-68) (NUCB1 (aa 53-68)): > 5 fold
IC50 [7]: > 100 µM
IC50 [8]: > 100 µM
Compound: CN1CCN(C(=O)c2[nH]c3ccc([N+](=O)[O-])cc3c2-c2ccccc2)CC1 [MJN228]
elevation of metabolites (NAEs and NATs) versus DMSO (Neuro2a cells [6]): ≥ 2 fold
cellular concentrations of NAEs and NATs (Neuro2a cells [9]): elevated
elevations in NAEs (targeted MRM) (Neuro2a cells [9]): elevations
conversion of exogenous AEA to PGF2α-EA [2]: suppress
disruption of other arachidonoyl probe-protein interactions ([10]; HEK293T cell lysates): did not appear to disrupt

IC50 (NUCB1 [4]): 9.6 µM
reductions in lipid probe enrichment of NUCB1 (NUCB1 [5]): 3-5 fold
IC50 [7]: > 100 µM
IC50 [8]: > 100 µM
Compound: CN1CCN(C(=O)c2c(-c3ccccc3)c3cc([N+](=O)[O-])ccc3n2C)CC1 [KML110]
cellular concentrations of NAEs and NATs (Neuro2a cells [9]): elevated
elevations in NAEs (targeted MRM) (Neuro2a cells [9]): elevations
conversion of exogenous AEA to PGF2α-EA [2]: suppress

competition of LSS (LSS): fully competed
competition of TMEM97 (TMEM97; 5 μM drug): prominent off-targets
competition of EBP (EBP): prominent off-targets
blockade of AEA-DA probe labeling of recombinant TMEM97 [11]: block
Compound: C=CCN(C)CCCCCCOc1ccc(C(=O)c2ccc(Br)cc2)c(F)c1 [Ro 48-8071]

competition of probe-labeling of ABCB1B (ABCB1B; 25 μM, AEA-DA 5 μM, Neuro2a): competed
competition of probe-labeling of NAMPT (NAMPT): competed
Compound: O=C(/C=C/c1cccnc1)NCCCCC1CCN(C(=O)c2ccccc2)CC1 [FK-866]
PMA-stimulated generation of PGE2 [13]: no effect
PMA-stimulated generation of TXB2 [13]: complete suppression
